Experimental data from ChEMBL document CHEMBL4699407, “Isoquinoline thiosemicarbazone displays potent anticancer activity with in vivo efficacy against aggressive leukemias” (RSC Med Chem, 2020).
Calls of active or inactive are those of the source. No cut-off for these calls is given here.

What was measured:
[1] = Cytotoxicity against human HPDE cells assessed as reduction in cell viability in presence of Cu2+ incubated for 72 hrs by cell titer-glo luminescent cell viability assay; type: cell-based
In short: (§1)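 Cells were grown in DMEM or RPMI with 10% FBS, without antibiotics, at 37 °C, 20% O2, 5% CO2. Adherent lines were seeded at 500 cells/well. Serially diluted compound was given with 20 μM Cu(II) (CuCl2) for 72 h; leukemia models received pre-formed 1:1 copper complex. ATP was read by CellTiter-Glo luminescence. IC50 is relative to DMSO-treated cells.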

[2] = tested on: Panc203; experiment: Cytotoxicity against human Panc203 cells assessed as reduction in cell viability in presence of Cu2+ incubated for 72 hrs by cell titer-glo luminescent cell viability assay; type: functional, cell-based; conditions: Panc203, 72 h; in short: as §1
[3] = tested on: ASPC1; experiment: Cytotoxicity against human ASPC1 cells assessed as reduction in cell viability in presence of Cu2+ incubated for 72 hrs by cell titer-glo luminescent cell viability assay; type: functional, cell-based; conditions: ASPC1, 72 h; in short: as §1
[4] = tested on: PANC-1; experiment: Cytotoxicity against human PANC-1 cells assessed as reduction in cell viability in presence of Cu2+ incubated for 72 hrs by cell titer-glo luminescent cell viability assay; type: functional, cell-based; conditions: PANC-1, 72 h; in short: as §1
[5] = tested on: L3.6pl; experiment: Cytotoxicity against human L3.6pl cells assessed as reduction in cell viability in presence of Cu2+ incubated for 72 hrs by cell titer-glo luminescent cell viability assay; type: functional, cell-based; in short: as §1
[6] = Cytotoxicity against human SUIT-2 cells assessed as reduction in cell viability in presence of Cu2+ incubated for 72 hrs by cell titer-glo luminescent cell viability assay; type: functional, cell-based; conditions: SUIT-2, 72 h; in short: as §1
[7] = tested on: BXPC-3; experiment: Cytotoxicity against human BXPC-3 cells assessed as reduction in cell viability in presence of Cu2+ incubated for 72 hrs by cell titer-glo luminescent cell viability assay; type: functional, cell-based; conditions: BXPC-3, 72 h; in short: as §1
[8] = tested on: MOLT-4; experiment: Cytotoxicity against human MOLT-4 cells assessed as reduction in cell viability in presence of Cu2+ incubated for 72 hrs by cell titer-glo luminescent cell viability assay; type: functional, cell-based; conditions: MOLT-4, 72 h; in short: as §1
[9] = tested on: MIA PaCa-2; experiment: Induction of apoptosis in human MIA PaCa-2 cells assessed as reduction in viable cells at 25 nM in presence of Cu2+ incubated for 72 hrs by annexin V and propidium iodide staining based flow cytometry analysis relative to control; type: functional
In short: (§2)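 Cells given 25 nM compound with or without 20 μM Cu(II) and/or the ATR inhibitor VE-822 at 250 nM for 72 h. Stained with annexin V-FITC and propidium iodide, then analysed on a five-laser flow cytometer to score viable, early apoptotic, late apoptotic and necrotic fractions against vehicle.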

[10] = tested on: MIA PaCa-2; experiment: Induction of apoptosis in human MIA PaCa-2 cells assessed as increase in necrotic cells at 25 nM in presence of Cu2+ incubated for 72 hrs by annexin V and propidium iodide staining based flow cytometry analysis relative to control; type: functional; in short: as §2
[11] = tested on: MIA PaCa-2; experiment: Induction of apoptosis in human MIA PaCa-2 cells assessed as increase in early apoptotic cells at 25 nM in presence of Cu2+ and ATRi incubated for 72 hrs by annexin V and propidium iodide staining based flow cytometry analysis relative to control; type: functional; in short: as §2
[12] = tested on: MIA PaCa-2; experiment: Induction of apoptosis in human MIA PaCa-2 cells assessed as increase in late apoptotic cells at 25 nM in presence of Cu2+ and ATRi incubated for 72 hrs by annexin V and propidium iodide staining based flow cytometry analysis relative to control; type: functional; in short: as §2
[13] = tested on: MIA PaCa-2; experiment: Induction of apoptosis in human MIA PaCa-2 cells assessed as decrease in viable cells at 25 nM incubated for 72 hrs by annexin V and propidium iodide staining based flow cytometry analysis relative to control; type: functional; in short: as §2
[14] = tested on: MIA PaCa-2; experiment: Induction of apoptosis in human MIA PaCa-2 cells assessed as increase in early apoptotic cells at 25 nM in presence of ATRi incubated for 72 hrs by annexin V and propidium iodide staining based flow cytometry analysis relative to control; type: functional; in short: as §2
[15] = tested on: MIA PaCa-2; experiment: Induction of apoptosis in human MIA PaCa-2 cells assessed as increase in necrotic cells at 25 nM in presence of ATRi incubated for 72 hrs by annexin V and propidium iodide staining based flow cytometry analysis relative to control; type: functional; in short: as §2
[16] = tested on: MIA PaCa-2; experiment: Induction of DNA damage in human MIA PaCa-2 cells assessed as increase in CHEK1 phosphorylation at 10 nM in presence of Cu2+ incubated for 48 hrs by immunoblot assay; type: functional, cell-based
In short: (§3)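 Treated with 10 nM compound plus 20 μM Cu(II). Lysed in RIPA buffer with protease and phosphatase inhibitors, then sonicated and centrifuged at 20 000g, 4 °C. Protein measured by micro BCA, and equal amounts run on bis-tris gels. Primary antibodies in 5% BSA/TBST; HRP-linked anti-rabbit or anti-mouse secondaries at 1:2500. Chemiluminescent detection on film; representative blot.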

[17] = tested on: MIA PaCa-2; experiment: Induction of DNA damage in human MIA PaCa-2 cells assessed as increase in pH2A.X phosphorylation at 10 nM in presence of Cu2+ incubated for 48 hrs by immunoblot assay; type: functional, cell-based; in short: as §3
[18] = tested on: MIA PaCa-2; experiment: Induction of apoptosis in human MIA PaCa-2 cells assessed as increase in caspase 3 cleavage at 10 nM in presence of Cu2+ incubated for 48 hrs by immunoblot assay; type: functional, cell-based; in short: as §3
[19] = tested on: MIA PaCa-2; experiment: Induction of DNA damage in human MIA PaCa-2 cells assessed as decrease in dGTP level at 25 nM in presence of Cu2+ incubated for 48 hrs by LC-MS/MS analysis; type: functional, cell-based
In short: (§4)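 Cells in DMEM or RPMI with 10% FBS, 37 °C, 5% CO2. Treated with 25 nM compound plus 20 μM Cu(II) for 48 h. Nucleotide pools quantified by LC-MS/MS with multiple reaction monitoring. Cells were in glucose-free DMEM with 10% dialyzed FBS and 11 mM [U-13C6]glucose for 48 h, and glucose-labeled pools were compared. Mean ± SD, n = 3, two-way ANOVA with Bonferroni correction.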

[20] = tested on: MIA PaCa-2; experiment: Induction of DNA damage in human MIA PaCa-2 cells assessed as decrease in TTP level at 25 nM in presence of Cu2+ incubated for 48 hrs by LC-MS/MS analysis; type: functional, cell-based
In short: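 MIAPACA2 cells were given 25 nM compound plus 20 μM Cu(II) for 48 h in glucose-free DMEM with 10% dialyzed FBS and 11 mM [U-13C6]glucose. Nucleotide pools were quantified by LC-MS/MS with multiple reaction monitoring. Mean ± SD, n = 3, two-way ANOVA with Bonferroni correction.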

[21] = tested on: MIA PaCa-2; experiment: Induction of DNA damage in human MIA PaCa-2 cells assessed as decrease in UTP level at 25 nM in presence of Cu2+ incubated for 48 hrs by LC-MS/MS analysis; type: functional, cell-based; in short: as §4
[22] = tested on: 143B; experiment: Cytotoxicity against human 143-BTK cells assessed as reduction in cell viability at 25 to 100 nM incubated for 48 hrs by trypan blue assay; type: functional, cell-based; conditions: dose nM 25-100, time 48.0 hrs
In short: (§5)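 143 BTK parental (WT) and ρ0 cells were exposed to the indicated compound concentrations plus 20 μM Cu(II) for 48 h. Viable cells were counted by trypan blue staining on a Vi-Cell counter. Mean ± SD, n = 2, Student t-test.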

[23] = tested on: 143B; experiment: Cytotoxicity against human 143-BTK Rho0 cells assessed as reduction in cell viability at 25 to 100 nM incubated for 48 hrs by trypan blue assay; type: functional, cell-based; conditions: dose nM 25-100, time 48.0 hrs; in short: as §5

With `CN(C)C(=S)NN=Cc1nccc2cc(F)ccc12` the Activity [1] was “Non-Toxic”, the IC50 [2] was 1 nM and the IC50 [3] was 1 nM. For the same molecule, the IC50 [4] was 1 nM, the IC50 [5] was 1 nM and the IC50 [6] was 1 nM. For the same molecule, the IC50 [7] was 1 nM, the IC50 [8] was 1 nM and the Activity [9] was 77.5%. It also gave an Activity [10] of 4.86%, an Activity [11] of 24.8% and an Activity [12] of 42.7%. It also gave an Activity [13] of 94.9%, an Activity [14] of 9.11% and an Activity [15] of 7.34%. The Activity [16] was “Active”, the Activity [17] was “Active” and the Activity [18] was “Active”. The Activity [19] was “Active”, the Activity [20] was “inactive” and the Activity [21] was “inactive”. The Activity [22] was “Active” and the Activity [23] was “inactive”.
